Screening results: PubChem BioAssay, Broad Institute
Many of the other results were omitted from the sample, so hits are more common in it than they were.
PGC1a acetyl up: raises PGC1a acetylation signal in U2OS cells; activation, % at 15.6 µM; hit rate 0.21% among 350,000; U2OS PGC1a acetylation AlphaScreen, overnight;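 active = every replicate reaching activation of at least 50%, whatever the mean replicate activation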;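 note: hits raise the AlphaScreen acetylation signal above neutral controls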
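System – flag-PGC1a/GCN5 U2OS cells · Quantity – 7000 U2OS cells per well · Signal – AlphaScreen proximity luminescence, anti-acetyl-lysine antibody · Schedule – overnight compound treatment, 37 °C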
Each line names hits and unclear results; the compound was inactive in the other large screens.

O=C1C=CCCN1C(=O)/C=C/c1ccccc1Cl	none
NC(=O)NC(=O)Nc1ccccc1Cl	none
CC(=O)c1c(-c2ccccc2)[nH]c2ccccc12	PGC1a acetyl up 61
Cc1cc(C)nc(NS(=O)(=O)c2ccc(NC(=O)Nc3ccccc3)cc2)n1	none
C#CCN1C(=O)C(O)(CC(=O)c2ccc(OC)c(OC)c2)c2ccccc21 (stereo unspecified)	none
CCNc1nc(Oc2ccc(C#N)cc2)cc(C(F)(F)F)n1	none
COc1ccc(-c2cc(C(F)(F)F)nc(S(C)(=O)=O)n2)cc1	PGC1a acetyl up 66
COc1ccc(Cl)cc1NC(=O)NCC1CCN(C(=O)OC(C)(C)C)CC1	none
CCC(=O)N(C)C[C@@H]1Oc2ncc(C#CCc3ccccc3)cc2C(=O)N([C@H](C)CO)C[C@@H]1C	none
O=C(c1ccc(NC(=O)C2(c3ccccc3)CCOCC2)cc1)N1CCOCC1	none
CCC(C)(CC(=O)O)CC(=O)Nc1cc(C(F)(F)F)cc(C(F)(F)F)c1 (stereo unspecified)	none
C/C(=N/NC(=O)CNC(=O)c1cccnc1)c1ccc([N+](=O)[O-])cc1	none
CC(C)(C)C(=O)NC(C(N)=O)=C(Cl)Cl	PGC1a acetyl up 65
CCOc1ccc(C(=O)N/N=C(\c2ccccc2)c2ccccn2)cc1	none
Cc1cc(C(=O)CSc2nnc(-c3ccccc3)o2)c(C)n1CC1COc2ccccc2O1 (stereo unspecified)	none
CC(=O)Oc1ccc(-c2csnn2)cc1	none
O=C(N/N=C/C(Br)=C/c1ccccc1)c1n[nH]c2c1CCC2	PGC1a acetyl up 72
Nc1cc(N)nc(SCC(=O)Nc2ccccc2N2CCOCC2)n1	none
O=C(c1cc(Cl)ccc1Cl)N1CCc2ccccc21	none
OC(c1ccccc1)(C1CCCCC1)C(CN1CCOCC1)c1ccccc1 (stereo unspecified)	PGC1a acetyl up 56.8
COc1ccc(S(=O)(=O)N(C)C[C@@H]2Oc3ncc(-c4ccccc4)cc3C(=O)N([C@H](C)CO)C[C@@H]2C)cc1	none
C=CCn1c(SCc2c(C)noc2C)nc2ccccc2c1=O	PGC1a acetyl up 74
COc1ccc(S(=O)(=O)N2CCC(C(=O)N3CCC(C(N)=O)CC3)CC2)cc1Cl	none
O=C(CNc1cccc2ccccc12)N/N=C/C(Br)=C/c1ccccc1	PGC1a acetyl up 213
COc1cccc(-n2c(-c3cccc(S(=O)(=O)N(C)C)c3)n[nH]c2=S)c1	none
Cc1ccc(CC2(C)C(=O)Nc3c(Cl)ccc(Cl)c32)cc1 (stereo unspecified)	PGC1a acetyl up 159
CCCCCCC(=O)Nc1ccc(C(=O)N/N=C/c2cccnc2)cc1	PGC1a acetyl up 417.3
O=C1C=C(c2cc3ccccc3s2)CCC1	PGC1a acetyl up 58
CCOC(=O)CN1C(=N)N(c2nc(NC(C)C)nc(OC)n2)CC1=O	none
COc1cc(OC)c2c(-c3cccc(-c4cccc(C)c4)c3)cc(=O)oc2c1	PGC1a acetyl up 60
CC[C@H](C)[C@@H]1OC(=O)[C@@H](C)[C@@H](CC)NC(=O)[C@H](C)N(C)C(=O)C(C)(C)C(=O)C(C)NC(=O)[C@H](Cc2ccccc2)N(C)C(=O)[C@H](C(C)C)N(C)C(=O)CNC(=O)[C@H](CC(C)C)N(C)C(=O)CNC1=O (stereo partly specified)	none
COc1ccc(CCNC(=O)C2CCN(C(=O)c3ccc(F)cc3)CC2)cc1OC	none
CCOC(=O)C1=C[C@@H](C(C)(C)C)N(S(=O)(=O)c2ccc(C)cc2)[C@H]1c1cccc2ccccc12	PGC1a acetyl up 100.0
COc1cccc(C(=O)c2c[nH]c(C(=O)NCc3cccnc3)c2)c1	PGC1a acetyl up 85.5
CNC(=O)c1nnsc1S(=O)c1ccc(Cl)cc1 (stereo unspecified)	PGC1a acetyl up 117
CC(C)(C)c1ccc(O)c(O)c1	none
C[C@H](CO)N1C[C@H](C)[C@@H](CN(C)Cc2ccccc2F)Oc2ncc(Br)cc2C1=O	none
CN(C)CCCN(C(=O)CCOc1ccccc1)c1nc2ccc(F)cc2s1	none
O=C(O)c1ccc(N=Nc2c(O)[nH]c3ccccc23)cc1	none
Cn1c(Cl)cnc1C1CC(=O)c2cc(Cl)ccc2O1 (stereo unspecified)	PGC1a acetyl up 71
CC/C(=C(\c1ccc(O)cc1)c1ccc(OCCN(C)C)cc1)c1ccccc1	PGC1a acetyl up 63
CCOC(=O)CS(=O)(=O)c1nc(-c2ccccc2)cc(C(F)(F)F)n1	none
Cc1[nH]c2ccccc2c1C(=O)/C=C/c1ccccc1	none
Cc1ccc(S(=O)(=O)N[C@@H]2C=C[C@H](CC(=O)NCCN3CCCCC3)O[C@@H]2CO)cc1	none
COc1cccc(C(=O)Nn2cnnc2)c1OC	none
O=C(N/N=C/C(Br)=C/c1ccccc1)c1ccccc1F	PGC1a acetyl up 57
CCCCCCNC(=O)O[C@@]12CN(S(=O)(=O)c3ccc(C)cc3)C[C@]1(O)Cn1c(=O)n(CCCCCC)c(=O)n1C2	none
O=C(N/N=C/C(Br)=C/c1ccccc1)c1cc(-c2ccco2)[nH]n1	PGC1a acetyl up 143
O=C(Nc1c(Cl)ccc2nsnc12)c1ccc([N+](=O)[O-])o1	PGC1a acetyl up 74
COCC#Cc1cnc2c(c1)C(=O)N([C@H](C)CO)C[C@@H](C)[C@@H](CN(C)C(=O)c1cccnc1)O2	none
CC1(C(=O)Nc2cccc(C#N)c2)CCN1C(=O)CCc1ccccc1 (stereo unspecified)	none
CC(NC(=O)Nc1cccnc1)(C(F)(F)F)C(F)(F)F	PGC1a acetyl up 62.1
Cc1nc([N+](=O)[O-])c(Br)n1CC(=O)c1ccc(Br)cc1	none
CC(C)Cc1nnc(NC(=O)c2cc3c(s2)CCC3)s1	none
CO[C@@H]1CN(C)C(=O)c2cc(NC(C)=O)ccc2OC[C@H](C)N(C(=O)c2cccnc2)C[C@H]1C	none
CCN(CC)CCOc1ccc(/C(=C(/Cl)c2ccccc2)c2ccccc2)cc1	PGC1a acetyl up 99
O=C(Nc1cccn2ncnc12)C(Cl)Cl	none
Cc1cc(=O)n2[nH]c(=O)c(N=Nc3ccccc3)c2[nH]1	none
CCOC(=O)C1CCN(Cc2ccc(O)c3ncccc23)CC1	PGC1a acetyl up 61.4
CCOC(=O)C(NC(=O)c1ccccc1OCC)(Nc1ncccn1)C(F)(F)F (stereo unspecified)	PGC1a acetyl up 70.3
Cc1c(/C(O)=C2\C(=O)C(=O)N(CCCN(C)C)C2c2ccccc2)cnn1-c1ccccc1 (stereo unspecified)	none
C(=N\Nc1nc2ccccc2[nH]1)/c1ccc2ncccc2c1	none
O=S(=O)(Nc1ccccn1)c1ccc(-n2cccn2)cc1	none
COCC(=O)NCc1nc2ccccc2n1Cc1ccccc1F	none
COc1ccc(C#Cc2cnc3c(c2)C(=O)N([C@H](C)CO)C[C@H](C)[C@H](CN(C)S(=O)(=O)c2cccs2)O3)cc1OC	PGC1a acetyl up 61.2
CCc1nc(N)nc(N)c1-c1ccc(Cl)cc1	none
O=C(c1cc(C2CC2)on1)N1CCCC(N2CCN(c3cccc(C(F)(F)F)c3)CC2)C1 (stereo unspecified)	none
Cc1cc2cc3c(cc2nc1SCC(=O)OC(C)C)OCCO3	PGC1a acetyl up 95
CCOC(=O)CNC(=O)OC1CCN2Cc3ccccc3N=C12 (stereo unspecified)	none
Cc1noc(/C=C/N(C)C)c1S(=O)(=O)N(C)CC(=O)NC1CCCCC1	none
Oc1ccc(-c2nnc(-c3ccc(O)cc3)nn2)cc1	PGC1a acetyl up 74
O=S(=O)(Nc1cc(Sc2ncn[nH]2)c(O)c2ccccc12)c1ccccc1	none
O=C(Nc1ccc2c(c1)C(=O)N(c1ccccc1)C2=O)c1cccs1	none
